Measured values taken from ChEMBL document CHEMBL3872202, “Synthesis and biofilm formation reduction of pyrazole-4-carboxamide derivatives in some Staphylococcus aureus strains” (Eur J Med Chem, 2016).

Columns and labels:
Staphylococcus aureus [1] = assay: Inhibition of Staphylococcus aureus ATCC 6538 planktonic growth at 250 uM after 24 hrs by microbroth dilution method
Staphylococcus aureus [2] = assay: Inhibition of Staphylococcus aureus ATCC 29213 planktonic growth at 250 uM after 24 hrs by microbroth dilution method
Staphylococcus aureus [3] = assay: Antibiofilm activity against Staphylococcus aureus ATCC 6538 after 24 hrs by crystal-violet stain based assay; format: functional; settings: ATCC 6538, 24 h
Method in brief: (§1)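 Biofilm prevention: diluted bacterial suspension (OD about 0.040 at 570 nm) with sub-MIC concentrations from 300 to 0.3 added at time zero, 37 °C for 24 h in 24-well polystyrene plates. Wells washed three times with PBS, stained with 0.1% crystal violet for 30 min, and the stain redissolved in ethanol. OD read at 600 nm. Percent inhibition taken against untreated control wells. Triplicate, repeated at least twice.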

Staphylococcus aureus [4] = assay: Antibiofilm activity against Staphylococcus aureus ATCC 25923 after 24 hrs by crystal-violet stain based assay; format: functional; settings: ATCC 25923, 24 h; method in brief: as §1
Staphylococcus aureus [5] = assay: Inhibition of Staphylococcus aureus ATCC 25923 planktonic growth at 250 uM after 24 hrs by microbroth dilution method
Staphylococcus aureus [6] = assay: Antibiofilm activity against Staphylococcus aureus ATCC 29213 after 24 hrs by crystal-violet stain based assay; format: functional; settings: ATCC 29213, 24 h; method in brief: as §1
[7] = Toxicity in Galleria mellonella assessed as effect on time to pupation at 1 mg/kg administered as single dose measured every 24 hrs for 72 hrs; format: organism-based; settings: in vivo
Method in brief: (§2)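 Uninfected larvae given a single 1 mg/kg injection in PBS with 3% DMSO, alongside untreated and vehicle-only groups, three replicates of four larvae each. Larvae kept in starvation and monitored for weight loss and time to pupation/chrysalis formation as sub-lethal endpoints. Groups compared statistically.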

[8] = Toxicity in Galleria mellonella assessed as effect on larval survival at 1 mg/kg administered as single dose measured every 24 hrs for 72 hrs; format: organism-based; settings: in vivo
Method in brief: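 Larvae held at 37 °C and given a single 1 mg/kg injection in PBS with 3% DMSO. Controls were untreated larvae and vehicle-injected larvae. Three replicates of four larvae per group. Survival checked at 24, 48 and 72 h after injection. Results given as mean with SD and compared by post hoc Tukey test (P < 0.05).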

Staphylococcus aureus [9] = assay: Antivirulence activity against Staphylococcus aureus ATCC 29213 infected in Galleria mellonella larvae assessed as increase in larvae survival at 1 mg/kg administered as single dose pretreated for 1 hr followed by bacterial infection measured every 24 hrs for 72 hrs relative to control; format: functional
Method in brief: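 Galleria mellonella larvae given a single 1 mg/kg injection in PBS with 3% DMSO 1 h before inoculation with live S. aureus ATCC 29213, injected into alternate prolegs. Controls: untouched larvae, uninfected vehicle-injected larvae, uninfected compound-treated larvae, and vehicle-pretreated infected larvae. Larvae held at 37 °C, survival checked at 24, 48 and 72 h. Three replicates of four larvae per group, Tukey post hoc test.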

[10] = Toxicity in Galleria mellonella assessed as effect on larval weight at 1 mg/kg administered as single dose measured every 24 hrs for 72 hrs; format: organism-based; settings: in vivo; method in brief: as §2
Staphylococcus aureus [11] = assay: Antibiofilm activity against Staphylococcus aureus ATCC 6538 after 24 hrs by safranin staining based assay; format: functional; settings: ATCC 6538, 24 h
Staphylococcus aureus [12] = assay: Antibiofilm activity against Staphylococcus aureus ATCC 25923 after 24 hrs by safranin staining based assay; format: functional; settings: ATCC 25923, 24 h
Staphylococcus aureus [13] = assay: Antibiofilm activity against Staphylococcus aureus ATCC 29213 after 24 hrs by safranin staining based assay; format: functional; settings: ATCC 29213, 24 h

Row | SMILES | growth inhibition (GI) (Staphylococcus aureus [1]) | growth inhibition (GI) (Staphylococcus aureus [2]) | IC50 (Staphylococcus aureus [3]) | IC50 (Staphylococcus aureus [4]) | growth inhibition (GI) (Staphylococcus aureus [5]) | IC50 (Staphylococcus aureus [6]) | Activity [7] | Activity [8] | fold change (FC) (Staphylococcus aureus [9]) | Activity [10] | IC50 (Staphylococcus aureus [11]) | IC50 (Staphylococcus aureus [12]) | IC50 (Staphylococcus aureus [13])
1 | CCOC(=O)c1cnn(-c2ccccn2)c1N | Non-Toxic | Non-Toxic | 91 µM | 102 µM | Non-Toxic | 31 µM | – | – | – | – | – | – | –
2 | CCOC(=O)c1cnn(-c2ccccc2)c1N | Non-Toxic | Non-Toxic | 95 µM | 222 µM | Non-Toxic | 34 µM | – | – | – | – | – | – | –
3 | Cc1c(C(=O)Nc2ccccc2)cnn1-c1ccccc1 | Non-Toxic | Non-Toxic | 77 µM | 112 µM | Non-Toxic | 309 µM | – | – | – | – | – | – | –
4 | Cc1c(C(=O)Nc2ccccc2)cnn1-c1cccc([N+](=O)[O-])c1 | Non-Toxic | Non-Toxic | 90 µM | 64 µM | Non-Toxic | 46 µM | – | – | – | – | – | – | –
5 | CC(=O)/C(=C\NNc1cc(Cl)ccc1Cl)C(=O)Nc1ccccc1 | Non-Toxic | Non-Toxic | 32 µM | 2.3 µM | Non-Toxic | 2.5 µM | Non-Toxic | Non-Toxic | 1.6 | Non-Toxic | – | – | –
6 | Cc1cc(C(=O)Nc2ccccc2)n(-c2ccccc2)n1 | Non-Toxic | Non-Toxic | 54 µM | 74 µM | Non-Toxic | 123 µM | – | – | – | – | – | – | –
7 | CCOC(=O)c1c(C)n[nH]c1N | Non-Toxic | Non-Toxic | 82 µM | 378 µM | Non-Toxic | 62 µM | – | – | – | – | – | – | –
8 | Cc1c(C(=O)Nc2ccccc2)cnn1-c1cc(Cl)ccc1Cl | Non-Toxic | Non-Toxic | – | 92 µM | Non-Toxic | 52 µM | – | – | – | – | – | – | –
9 | Cc1c(C(=O)Nc2ccccc2)cnn1-c1cccc(Cl)c1 | Non-Toxic | Non-Toxic | 103 µM | 161 µM | Non-Toxic | 169 µM | – | – | – | – | – | – | –
10 | CCOC(=O)/C(=N/Nc1cccc(C)c1)C(=O)c1cc(C)nn1CC | – | – | – | – | – | – | – | – | – | – | 43 µM | 10 µM | 1.7 µM
11 | Cc1c(C(=O)Nc2ccccc2)cnn1-c1cc(F)ccc1F | Non-Toxic | Non-Toxic | 81 µM | 61 µM | Non-Toxic | 89 µM | – | – | – | – | – | – | –
12 | CCn1nc(C)cc1C(=O)/C(=N\Nc1cccc(Cl)c1)C(=O)O | – | – | – | – | – | – | – | – | – | – | 11 µM | 20 µM | 16 µM
13 | CCOC(=O)c1cnn(-c2ccc(S(N)(=O)=O)cc2)c1N | Non-Toxic | Non-Toxic | 142 µM | 77 µM | Non-Toxic | 28 µM | – | – | – | – | – | – | –
14 | Cc1c(C(=O)Nc2ccccc2)cnn1-c1ccc([N+](=O)[O-])cc1 | Non-Toxic | Non-Toxic | 55 µM | 434 µM | Non-Toxic | 127 µM | – | – | – | – | – | – | –
15 | Cc1c(C(=O)Nc2ccccc2)cnn1-c1ccc(Cl)cc1 | Non-Toxic | Non-Toxic | 30 µM | 552 µM | Non-Toxic | 38 µM | – | – | – | – | – | – | –
16 | Cc1cc(C(=O)Nc2ccccc2)nn1-c1ccccc1 | Non-Toxic | Non-Toxic | 64 µM | 76 µM | Non-Toxic | 54 µM | – | – | – | – | – | – | –
17 | CCOC(=O)/C(=N/Nc1ccccc1F)C(=O)c1cc(C)nn1CC | – | – | – | – | – | – | – | – | – | – | 0.9 µM | 42 µM | 13 µM
18 | Cc1c(C(=O)Nc2ccccc2)cnn1-c1ccc(C(F)(F)F)cc1 | Non-Toxic | Non-Toxic | – | 64 µM | Non-Toxic | 46 µM | – | – | – | – | – | – | –
19 | CCOC(=O)c1cnn(C)c1N | Non-Toxic | Non-Toxic | – | 159 µM | Non-Toxic | 152 µM | – | – | – | – | – | – | –
20 | CCOC(=O)c1cn[nH]c1N | Non-Toxic | Non-Toxic | 85 µM | 213 µM | Non-Toxic | 83 µM | – | – | – | – | – | – | –
